Platelet DG rel – modulates dense granule release in human platelets | 300,000 compounds, 0.22% hits | inhibition, %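 (compounds screened at 7.5 µM in platelet-rich plasma)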 | AID 1663 | human platelet-rich plasma, SFLLRN dense granule ATP release, luminescence;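 active = mean replicate score, as percent of positive control, at or above 50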
TRPC4 act – activators of mouse TRPC4 channel; HEK293 TRPC4beta/mu-opioid, Fluo4 calcium fluorescence; hits give high values; 310,000 compounds, 0.49% hits; B-score at 10 µM; Q9QUQ5;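 active = B-score above 5 SD of library B-scores, and initial fluorescence ratio not above library mean plus 5 SD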;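 also: positive B-score marks a calcium rise read as TRPC4 activation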
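Test system: HEK293 cells stably co-expressing mouse TRPC4beta and mu-opioid receptor | Schedule: Fluo4 dye loading 45 min at room temperature, 110 s recording | Measured by: Kinetic Fluo4 calcium fluorescence, 5 s baseline at 1 Hz | Evaluation: B score of integrated ratio | Controls: Buffer (low) and maximal DAMGO (high)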
TRPC6 inh – blocks the mouse TRPC6 cation channel. HEK293-TRPC6, membrane potential dye, ACh-evoked depolarization; hits give low values. AID 2553. Q61143. B-score at 10 µM. 310,000 compounds, 1.1% hits;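 active = B-score under library mean minus 3 SD, initial fluorescence not abnormally high, positive integrated signal ratio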;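 also: B-score derived from integrated fluorescence ratio over the kinetic read; more negative B-score means stronger inhibition of depolarization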
Target sequence (Q61143 whole entry, looked up): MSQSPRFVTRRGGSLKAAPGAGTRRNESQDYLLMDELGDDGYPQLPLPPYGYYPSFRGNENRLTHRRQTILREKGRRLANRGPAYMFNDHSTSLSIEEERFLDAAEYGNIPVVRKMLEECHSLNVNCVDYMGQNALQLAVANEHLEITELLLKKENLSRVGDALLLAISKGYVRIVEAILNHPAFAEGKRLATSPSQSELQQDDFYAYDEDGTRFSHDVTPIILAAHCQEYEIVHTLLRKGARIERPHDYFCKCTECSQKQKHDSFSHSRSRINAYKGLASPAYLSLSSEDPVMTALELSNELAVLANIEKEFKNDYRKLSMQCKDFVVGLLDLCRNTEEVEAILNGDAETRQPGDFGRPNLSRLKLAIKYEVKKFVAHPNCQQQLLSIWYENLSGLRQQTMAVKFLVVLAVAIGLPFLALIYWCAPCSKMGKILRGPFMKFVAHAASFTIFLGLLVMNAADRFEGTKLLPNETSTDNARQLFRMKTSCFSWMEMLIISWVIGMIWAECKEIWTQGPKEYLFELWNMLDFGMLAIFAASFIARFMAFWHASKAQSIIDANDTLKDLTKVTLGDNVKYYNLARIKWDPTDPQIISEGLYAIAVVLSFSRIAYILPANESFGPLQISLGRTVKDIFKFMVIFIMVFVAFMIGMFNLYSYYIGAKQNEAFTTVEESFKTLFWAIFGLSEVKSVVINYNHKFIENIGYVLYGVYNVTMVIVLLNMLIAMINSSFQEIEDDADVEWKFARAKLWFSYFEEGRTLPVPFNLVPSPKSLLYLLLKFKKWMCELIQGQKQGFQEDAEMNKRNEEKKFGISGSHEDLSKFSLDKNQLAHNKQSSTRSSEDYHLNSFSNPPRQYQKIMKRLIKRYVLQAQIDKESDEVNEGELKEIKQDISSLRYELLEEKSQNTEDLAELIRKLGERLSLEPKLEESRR
TRPC4 potent – TRPC4 (mouse) allosteric potentiation. AID 2227. 310,000 compounds, 0.42% hits. Q9QUQ5. HEK293 TRPC4beta/mu-opioid, DAMGO EC20, Fluo-4 Ca2+ flux; hits give high values. B-score at 10 µM;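 active = B-score of calcium response area above 5 SD of library B-scores, with initial fluorescence ratio within 5 SD of library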;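 also: B-score of integrated fluorescence ratio over time as area under calcium response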
TRPC4 block – inhibitors of mouse TRPC4 channel; Q9QUQ5; HEK293 TRPC4beta/mu-opioid, DAMGO-evoked Fluo4 calcium flux; hits give low values; B-score at 10 µM; 300,000 compounds, 0.39% hits;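 active = B-score over 3 SD under the library average, no early fluorescence shift, positive overall ratio signal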
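System: stable TRPC4beta/mu-opioid receptor HEK293 cells; Dosing: single-point compound dosing; Measured by: Fluo4 Ca2+ flux fluorescence; Read-out basis: per-well B score of integrated baseline-normalized Fluo4 ratio.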
TRPC6 activator – activators of mouse TRPC6 channel | HEK293-TRPC6 membrane potential dye fluorescence; hits give high values | AID 2550 | 310,000 compounds, 0.13% hits | Q61143 | B-score at 10 µM;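 active = B-score of the integrated fluorescence ratio above library mean plus 3 SD, and starting fluorescence ratio within library mean plus 5 SD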;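 also: higher score means more depolarization so channel activation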
TRPC4 spec 2 – mouse TRPC4 off-target activity of TRPC6 inhibitors, second screen. shares compounds with TRPC6 inh. AID 2776. 920 compounds, 42% hits. HEK293 TRPC4/MOR, membrane potential dye fluorescence; channel activated by saturating DAMGO dose. inhibition, % at 10 µM;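 active = compounds whose fluorescence signal differed from control wells by over 3 SD, either direction, in both duplicate plates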
TRPC4 spec – selectivity of TRPC6 inhibitors: effect on mouse TRPC4; shares compounds with TRPC6 inh; HEK293 TRPC4/mu-opioid, membrane potential fluorescence; activity change, negative = inhibition, % at 10 µM; 920 compounds, 61% hits; AID 2777;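 active = rise or fall in signal beyond 3 SD of buffer-only wells in both replicate plates, either sign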;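 also: integrated kinetic ratio of fluorescence range over baseline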
HEK293 MPD ctr 2-1 – second counter-screen for TRPC6 inhibitors: parental HEK293 cells. shares compounds with TRPC6 inh. 920 compounds, 31% hits. parental HEK293 membrane potential dye fluorescence; maximal acetylcholine challenge after compound addition. signal change vs control, % at 10 µM;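 active = membrane potential signal moving either way by over 3 SD of the maximum-effect control, in both duplicate plates, meaning non-specific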
HEK293 MPD ctr-1 – counter-screen for TRPC6 inhibitors: effect in parental HEK293 cells | shares compounds with TRPC6 inh | membrane potential signal change, % at 10 µM | AID 2780 | parental HEK293 membrane potential dye fluorescence | 920 compounds, 60% hits;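 active = membrane potential signal shifting up or down by more than 3 SD of buffer-only wells, on both duplicate plates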
HEK293 MPD ctr-2 – counter-screen for TRPC6 modulators: effect in parental HEK293 cells; shares compounds with TRPC6 inh; membrane potential dye fluorescence; membrane potential signal change, % at 10 µM; 2,400 compounds, 51% hits;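 active = membrane potential signal moves up or down beyond 5 SD from buffer-only wells, on both duplicate plates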
HEK293 MPD ctr 2-2 – second check of TRPC6 modulator effects in parental HEK293 cells | 2,400 compounds, 14% hits | inhibition, % at 10 µM | shares compounds with TRPC6 inh | AID 488926 | membrane potential dye fluorescence; after compound, maximal acetylcholine stimulation;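 active = membrane potential signal drops by more than 5 SD from the mean control signal, in both duplicate plates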;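 also: plate controls were acetylcholine ECmax control wells for no effect and buffer only wells for full effect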
TRPC4/MOR mod – selectivity of TRPC6 modulators against mouse TRPC4 | shares compounds with TRPC6 inh | HEK293 TRPC4/mu-opioid, membrane potential fluorescence | percent change from control (negative = decrease, positive = increase), % at 10 µM | 2,400 compounds, 69% hits | AID 488927;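 active = membrane potential signal moved up or down beyond 5 SD of buffer control wells, in both duplicate plates, actives on both sides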;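 also: plate controls were assay buffer wells for no effect and DAMGO maximal-effect wells for full effect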
TRPC4/MOR inh 2 – second check of whether TRPC6 modulators also affect mouse TRPC4 | HEK293 TRPC4/mu-opioid, membrane potential dye fluorescence; stimulated with maximal-effect DAMGO | 2,400 compounds, 55% hits | AID 488928 | inhibition, % at 10 µM | shares compounds with TRPC6 inh;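 active = drop in membrane potential signal beyond 5 SD of the control wells in both duplicate plates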;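 also: TRPC4 counter screen for TRPC6 hits run under conditions tuned for TRPC6 not TRPC4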
TRPC6 inh conf – mouse TRPC6 inhibitor confirmation | shares compounds with TRPC6 inh | HEK293-TRPC6, membrane potential dye, ACh-evoked depolarization | AID 488960 | inhibition, % at 10 µM | 3,300 compounds, 43% hits;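 active = fluorescence ratio falls more than 5 SD below the full-stimulation control mean, in both duplicate runs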;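 also: integrated fluorescence ratio of peak minus minimum over baseline after agonist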
TRPC6 act confirm – mouse TRPC6 activator confirmation | shares compounds with TRPC6 inh | HEK293-TRPC6 membrane potential dye fluorescence, FDSS | activation, % at 10 µM | 2,800 compounds, 11% hits | AID 488961;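 active = ratio signal rise beyond 5 SD above unstimulated control wells' mean, seen in both duplicate runs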;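 also: plate controls were buffer EC0 wells for no effect and acetylcholine ECmax response for full effect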
An asterisk follows results filed as active; i = inactive; . = no result shown; + = active, no number. In the library only some 2.5% were active in any assay of this set; here they are far more common.

SMILES	Platelet DG rel	TRPC4 act	TRPC6 inh	TRPC4 potent	TRPC4 block	TRPC6 activator	HEK293 MPD ctr-2	HEK293 MPD ctr 2-2	TRPC4/MOR mod	TRPC4/MOR inh 2	TRPC6 inh conf	TRPC6 act confirm	others
Cc1ccc(C)c(OCCCCN2CCNCC2)c1C	-2	i	-5.6*	15*	i	i	i	i	i	50%*	53%*	.
CC(C)(C)OC(=O)NC1CC2CCCC(C1)N2Cc1ccccc1 (stereo unspecified)	-1	i	-5.6*	i	i	i	i	88%*	14%*	29%*	74%*	.
Cc1ccc2nc(N(CCCN(C)C)C(=O)c3ccco3)sc2c1	8	i	-7.1*	i	i	i	.	.	.	.	78%*	i	TRPC4 spec 2=34%*;TRPC4 spec=-20%*;HEK293 MPD ctr 2-1=i;HEK293 MPD ctr-1=-146%*
CC(C)COc1ccc(Br)cc1CNC(C)(C)C	5	i	-8.8*	i	i	i	584%*	120%*	128%*	83%*	106%*	.
CN(C)c1ccc(NC(=O)CN2CCC(O)(c3ccccc3)CC2)cc1	-20	i	i	i	i	i	.	.	.	.	.	.
Cc1ccc(NC(=O)c2cc(S(=O)(=O)N3CCc4ccccc43)cn2C)cc1	0	i	i	i	i	i	.	.	.	.	.	.
CCCCN(C)C(=O)Cn1nc(Cc2ccncc2)c2ccccc2c1=O	12	i	i	i	i	i	.	.	.	.	.	.
CCC(C)NC(=S)NNC(=O)c1ccc(C(C)(C)C)cc1 (stereo unspecified)	-3	i	i	i	i	i	.	.	.	.	.	.
COc1cc(C(C(=O)NC2CCCC2)N(C(=O)c2snc(C(N)=O)c2N)c2ccccc2)cc(OC)c1OC (stereo unspecified)	0	i	i	i	i	i	.	.	.	.	.	.
Cc1nonc1OCCN1CCN(c2ccccc2[N+](=O)[O-])CC1	3	i	i	i	i	i	.	.	.	.	.	.
CSc1nnc2n(Cc3ccccc3)c(=O)c3c4c(sc3n12)COC(C(C)C)C4 (stereo unspecified)	-11	i	i	i	i	i	.	.	.	.	.	.
Fc1ccccc1CNCCC(Cc1ccccc1)c1ccc2c(c1)OCO2 (stereo unspecified)	-10	70*	-6.3*	i	-8*	i	119%*	i	48%*	69%*	i	.
CCCCNC(=O)c1onc(CSc2ccccn2)c1C(=O)NCCCC	-3	i	i	i	i	i	.	.	.	.	.	.
CSc1cccc(NC(=S)N2CCC(N(C)C3CCCCCC3)CC2)c1	1	i	-7.8*	i	i	i	.	.	.	.	i	i	TRPC4 spec 2=58%*;TRPC4 spec=i;HEK293 MPD ctr 2-1=i;HEK293 MPD ctr-1=0.9%*
CCOC(=O)C1=c2s/c(=C\c3cccnc3)c(=O)n2C(N)=C(C(=O)OC)C1c1cccnc1 (stereo unspecified)	1	i	-5.1*	i	i	i	i	i	i	i	i	i
O=S(=O)(NCC1CCCO1)c1ccc(NS(=O)(=O)c2ccc(F)cc2)cc1 (stereo unspecified)	-13	i	i	i	i	i	.	.	.	.	.	.
CCCCCCCCCC[n+]1cccc2c3ccccc3ccc21	9	i	i	i	i	i	.	.	.	.	.	.
CC(C)NC(=S)N1CCN(c2ncccn2)CC1	-1	i	-5.4*	i	i	i	i	i	17%*	i	i	i
CCCCCCC(=O)N1CCCC(c2nc(-c3cccc(OC)c3)no2)C1 (stereo unspecified)	-2	i	-5.9*	i	i	i	i	i	10%*	30%*	64%*	.
O=C(Nc1nccs1)c1ncc(Cl)c(Cl)c1Cl	-9	i	i	i	i	i	.	.	.	.	.	.
Cc1ccc(S(=O)(=O)N2CCC(=O)N(CCOC(=O)Nc3cc(C)cc(C)c3)CC2)cc1	-2	i	-8.3*	i	i	14*	i	i	12%*	i	90%*	142%*
Cc1cc(C)n2nc(C(=O)N/N=C/c3ccco3)nc2n1	-2	i	-6.6*	i	i	i	-275%*	i	-50%*	32%*	i	i
Cc1ccc2nc3c(cc(C(=O)NC4CCCC4)c(=N)n3C3CCCCC3)c(=O)n2c1	-3	i	-6.4*	i	i	i	-186%*	i	-32%*	43%*	58%*	i
CCCCCC(=O)NNC(=O)c1c(O)c2ccccc2n(CC)c1=O	-8	i	i	i	i	i	.	.	.	.	.	.
O=C(O)c1cc(NN=C2c3ccccc3-c3ccccc32)ccc1Cl	25	i	-5.4*	i	-8*	i	i	i	-12%*	59%*	61%*	.

Screening data from PubChem.
